Bioassay records: PubChem BioAssay, Johns Hopkins Ion Channel Center
Only some compounds are listed: those with a hit (about 3.7% of all), similar ones and a draw of the others.
KCNK3 inh = human KCNK3 channel inhibitors, primary screen, CHO cells, FluxOR thallium flux, B-score. 0.84% of 340,000 active. Potassium channel subfamily K member 3 (Homo sapiens), O14649. FluxOR fluorescence; active compounds read low. AID 602410, 2012. B-score at 10 µM;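 active = B-score under library mean minus 4 SD, starting fluorescence ratio at most library mean plus 5 SD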;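 note: more negative B-score means stronger inhibition of thallium flux through KCNK3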
Kir21 inh = inhibitors of mouse Kir2.1 inward-rectifier potassium channel; AID 1672, 2009; 0.85% of 310,000 active; HEK293-Kir2.1, FluxOR thallium flux fluorescence; active compounds read low; Inward rectifier potassium channel 2 (Mus musculus), P35561; B-score at 10 µM;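 active = fluorescence ratio B-score at or below minus 3 SD of library scores, with starting-brightness B-score within 2 SD, cut at about -4.2 in these data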;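 note: channel flux triggered by added potassium and thallium sulfate stimulus; B-score of peak minus minimum fluorescence over baseline after thallium stimulus; more negative B-score means stronger Kir2.1 block with less thallium influx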
KCNQ1 act = potentiators or activators of KCNQ1 channel, primary screen, cell-based, thallium flux, high-throughput; Potassium voltage-gated channel subfamily KQT member 1 (Homo sapiens), P51787; CHO-K1 KCNQ1, thallium flux FluxOR fluorescence; active compounds read high; B-score at 10 µM; 0.35% of 310,000 active;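 active = fluorescence ratio B-score, a plate-corrected score, at least three library SD, with initial intensity B-score within 5 SD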
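System: CHO-K1 cells stably expressing KCNQ1 / Medium: assay buffer for compound exposure, DMSO matched across wells / Reagent: thallium- and potassium-containing depolarizing buffer / Compound: one concentration, matched DMSO / Incubation: 20 min compound pretreatment at room temperature / Measured by: kinetic FluxOR fluorescence, 10 s baseline plus 110 s post-stimulus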
hERG rescue = hERG rescue from dofetilide block, primary screen, cell-based, CHO-hERG, FluxOR thallium flux, dofetilide IC70 | Voltage-gated inwardly rectifying potassium channel KCNH2 (Homo sapiens), Q12809 | activation (rescue from dofetilide block), less the hit threshold, % at 10 µM | dofetilide IC70 present | 0.51% of 310,000 active | AID 1511, 2009;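 active = activation above the mean of controls blocked by dofetilide plus 5 SD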;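 note: thallium influx through hERG after potassium depolarization seen as dye fluorescence rise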
KCNK9 block = KCNK9 potassium channel inhibitors, primary screen, HEK293 cells, thallium flux; 1.2% of 310,000 active; AID 488922, 2010; FluxOR thallium flux fluorescence; active compounds read low; Potassium channel subfamily K member 9 (Homo sapiens), Q9NPC2; B-score at 10 µM;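 active = ratio B-score over 3 SD below the library mean, with starting fluorescence within 5 SD of its mean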;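 note: negative B-score means less thallium flux so channel inhibition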
KCNQ1 block = inhibitors of human KCNQ1 channel, primary screen, cell-based, thallium flux, high-throughput; CHO-K1 KCNQ1, FluxOR thallium flux fluorescence; active compounds read high; B-score at 10 µM; 1.3% of 310,000 active;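 active = compounds whose thallium flux B-score, printed positive for inhibition, exceeds three library SD while starting fluorescence stays within three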;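 note: channel opened by potassium depolarization with thallium stimulus after 20 min compound exposure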
KCNK9 inh conf = KCNK9 potassium channel inhibitors, confirmation, HEK293 cells, thallium flux, duplicate | AID 492992, 2010 | inhibition, % at 10 µM | 43% of 4,900 active | FluxOR thallium flux fluorescence | shares compounds with KCNK9 block;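 active = thallium signal inhibited by more than 5 SD of the compound-free buffer control wells, on both duplicate plates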;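 note: 0% = assay buffer control wells without compound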
Kir21 sel = mouse Kir2.1 channel inhibition, confirmation, selectivity assay for KCNK9 modulator project, cell-based, HEK293, thallium flux; inhibition, % at 10 µM; shares compounds with KCNK9 block; Kir2.1 cells, FluxOR thallium flux fluorescence; 4% of 4,900 active; AID 492993, 2010;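 active = thallium signal drop more than 5 SD beyond the mean of the no-compound control wells, seen in both duplicate plates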;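 note: signal is fluorescence rise after thallium addition divided by baseline fluorescence; plate controls were assay buffer only for no effect and full block by chlorpromazine control for full effect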
KCNK9 uninduced = thallium flux in non-induced HEK293 cells, confirmation, counter-screen for KCNK9 inhibitor project, cell-based, second counter screen, non-induced KCNK9-HEK293; shares compounds with KCNK9 block; FluxOR thallium flux; inhibition, % at 10 µM; 40% of 4,900 active;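 active = thallium signal drop beyond 5 SD of the untreated control mean, on both duplicate plates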;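 note: plate controls were buffer only IC0 wells for no effect and SID17386958 at its maximal inhibitory level for full effect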
* = called active by the depositor; i = inactive; x = not tested or not shown.

SMILES	KCNK3 inh	Kir21 inh	KCNQ1 act	hERG rescue	KCNK9 block	KCNQ1 block	KCNK9 inh conf	Kir21 sel	KCNK9 uninduced
CC(C)(C)c1ccc(/C=N/NC(=S)NC2CCCCC2)cc1	i	0.5	i	-7	i	i	i	i	i
O=C(OCC(=O)N1CCCc2ccccc21)c1cccc(S(=O)(=O)N2CCOCC2)c1	i	-0.58	i	-8	i	i	x	x	x
CCC(C)c1ccc(C(CC)NC(=O)C2CCCO2)cc1 (stereo not given)	i	-0.47	i	-2	i	i	x	x	x
Cc1cc2ccc3ccccc3c2cc1CN(C)C	i	-13*	i	-3	i	i	i	66%*	i
Cc1c(C(=O)N2CCC[C@H]2C(N)=O)oc2c(F)cccc12	i	-0.01	i	-3	i	i	i	i	i
O=C(COC(=O)c1ccc(O)cc1)Nc1cc(C(F)(F)F)ccc1Cl	i	-2.9	i	-16	i	i	x	x	x
O=C(COc1ccc(Cl)cc1Cl)NCCCCc1ccccc1	i	0.55	i	-12	i	i	i	i	24%*
CC(C)C(=O)Nc1ccc2nn(-c3ccc(F)cc3)nc2c1	i	0.43	i	-13	i	i	i	i	i
CN1CCN(C(c2cccs2)c2nnnn2Cc2ccc(F)cc2)CC1 (stereo not given)	i	-2.5	i	-16	i	i	x	x	x
Nc1c(S(=O)(=O)c2cccs2)c2nc3ccccc3nc2n1Cc1ccc2c(c1)OCO2	i	-0.74	i	-3	-12*	i	32%*	i	40%*
OC(COc1ccc(Cl)cc1)CN1CCN(c2cccc(Cl)c2)CC1 (stereo not given)	i	-0.39	i	-20	i	i	i	i	i
Cc1ccnc(N2CCN(C(=O)CSc3nc4ccccc4nc3N3CCC(C)CC3)CC2)c1	i	0.2	i	-14	i	i	i	i	i
CCOC(=O)N1CCN(S(=O)(=O)c2ccc3c4c(cccc24)C(=O)N3)CC1	i	0.47	i	-9	i	i	x	x	x
COc1ccc(CNC(=O)CNC(=O)N2CC(=O)Nc3ccccc32)cc1	i	-0.84	i	-3	i	i	x	x	x
O=C(C(Cc1ccccc1)n1cccc1)N1CCN(Cc2ccccc2)CC1 (stereo not given)	i	1.6	i	-22	i	i	x	x	x
O=C1N=c2ccc(Br)cc2=C1c1sc(=S)n(NS(=O)(=O)c2ccccc2)c1O	i	-1.1	i	-9	i	i	i	i	i
Cc1ccc(/C=C/C(=O)Nc2ccc(Oc3ccccc3)cc2)o1	i	-0.96	i	-11	i	i	i	i	i
O=C(CCCc1ccccc1)NCCCc1ccccc1	i	0.07	i	0	i	i	i	i	i
CCOCCCNC(=O)CCn1nc(-c2ccc(Cl)cc2)ccc1=O	i	-0.98	i	-6	i	i	x	x	x
CCN(CC(=O)NC(=O)NC1CCCCC1)Cc1ccccc1	i	-0.86	i	-7	i	i	i	i	i
O=C(Cn1c(=O)oc2ccccc21)Nc1ccc(Br)cc1	i	-0.54	i	-1	i	i	x	x	x
Cc1cc(=O)n2nc(N3CCC(C(=O)NCc4ccccc4F)CC3)sc2n1	i	1.6	i	-6	i	i	x	x	x
CC/C(C)=N\Nc1nc(-c2cc3cc(OC)ccc3oc2=O)cs1	i	0.51	i	-9	i	i	i	i	i
Fc1cccc(-c2cc3nc(-c4ccccc4)cc(N4CCC5(CC4)OCCO5)n3n2)c1	i	0.92	i	-3	i	i	x	x	x
NC1=NC(=Nc2ccccc2)c2ccccc21	i	-1.2	i	-6	i	i	x	x	x
SMILES	KCNK3 inh	Kir21 inh	KCNQ1 act	hERG rescue	KCNK9 block	KCNQ1 block	KCNK9 inh conf	Kir21 sel	KCNK9 uninduced
CN1C(=O)C(O)(CC(=O)c2cccc(-n3cccc3)c2)c2ccccc21 (stereo not given)	i	-0.04	i	-15	i	i	x	x	x
O=C1NC(=S)SC1=Cc1ccccc1Cl	i	x	x	x	x	x	x	x	x
CCOc1ccc(N2C(=O)CC(NNc3nc4ccccc4s3)C2=O)cc1 (stereo not given)	i	-0.65	i	-7	i	i	x	x	x
CC1CCN(C(=O)/C=C/c2ccc(C(C)(C)C)cc2)CC1	i	0.27	i	-15	-9*	i	62%*	i	50%*
COc1cccc(NC(=O)Nc2ccncc2)c1	i	-1.1	i	-4	i	i	x	x	x
O=C(NCc1cccnc1)c1cc(Sc2cccc(Cl)c2)nc2ccccc12	i	-2	i	-9	-8.2*	i	36%*	i	i
CCOc1ccc(-c2nn(-c3ccccc3)cc2/C=C2\SC(=S)N(Cc3ccco3)C2=O)cc1	i	-2.2	i	-8	i	i	x	x	x
Cc1ccc(C)n1N1C(=O)/C(=C\c2ccc(Cl)cc2)SC1=S	i	1.3	i	-13	i	i	i	i	i
Cc1ccc(C(=O)/C=C/c2ccc(-c3ccc(C)cc3)o2)cc1	i	0.01	i	-8	i	i	x	x	x
